Compound activity deposited in PubChem BioAssay by several laboratories.
A selection: hits, their analogues and other compounds. The true share with any hit is near 2.4%.
APOBEC3A inh – inhibitors of human APOBEC3A DNA deaminase; P31941; inhibition, % at 20 µM; recombinant A3A, FAM/TAMRA ssDNA deamination fluorescence; actives 0.41% (n = 330,000); AID 493011;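 active means at least 40% inhibition at 20 µM here, with at most 30% in a related deaminase screen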;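 further: plate controls were A3A with DMSO for no effect and wells lacking A3A enzyme for full effect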
HKDC1 inh – inhibitors of human hexokinase HKDC1; Q2TB90; recombinant HKDC1, G6PDH/diaphorase resazurin coupled fluorescence; inhibition, % at 20 µM; actives 0.16% (n = 340,000); AID 493160;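 active means inhibition above about 35% when tested at 20 µM, limit read from the data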;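 further: plate controls were DMSO wells with enzyme for no effect and DMSO wells lacking enzyme for full effect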
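Test system: Recombinant HKDC1 (HK5) hexokinase enzyme, produced in-house | Input: HKDC1 at 5 µg/mL | Buffer or medium: Tris pH 8.0 buffer with MgCl2, Tween-20, BSA, BME | Schedule: 90 min reaction incubation at room temperature, dark | Technique: Resazurin-to-resorufin fluorescence via G6PDH and diaphorase coupling, 525/613 nm | Controls: DMSO wells with and without enzyme mix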
PfG6PD inh – PfG6PD (Plasmodium falciparum) enzyme inhibition. PfGluPho enzyme, NADPH resazurin-diaphorase fluorescence. inhibition, % at 20 µM. actives 0.78% (n = 350,000);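 active means inhibition reaching at least a set limit at 20 µM in the primary screen, cut at about 59% in these data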;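 further: 0% = DMSO wells with substrate and 100% = DMSO wells lacking glucose-6-phosphate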
PfM18AAP inh – PfM18AAP enzyme inhibition; recombinant PfM18AAP, H-Glu-NHMec fluorogenic cleavage; inhibition, % at 7.35 µM; actives 1.2% (n = 290,000);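 active means inhibition above the campaign mean inhibition over all tested compounds plus 3 SD, cut at about 28% in these data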;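 further: 0% = plate median of test compound wells and 100% = 2 mM ZnCl2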
A3G deaminase – inhibitors of human APOBEC3G DNA deaminase. Q9HC16. AID 493012. recombinant A3G, ssDNA deamination FAM/TAMRA fluorescence. inhibition, % at 20 µM. actives 0.28% (n = 330,000);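 active means inhibition of at least 40% at 20 µM, with no more than 30% in the related APOBEC3A deaminase screen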;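 further: plate controls were DMSO wells with A3G for no effect and wells lacking A3G enzyme for full effect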
Target sequence (Q9HC16 whole entry, looked up): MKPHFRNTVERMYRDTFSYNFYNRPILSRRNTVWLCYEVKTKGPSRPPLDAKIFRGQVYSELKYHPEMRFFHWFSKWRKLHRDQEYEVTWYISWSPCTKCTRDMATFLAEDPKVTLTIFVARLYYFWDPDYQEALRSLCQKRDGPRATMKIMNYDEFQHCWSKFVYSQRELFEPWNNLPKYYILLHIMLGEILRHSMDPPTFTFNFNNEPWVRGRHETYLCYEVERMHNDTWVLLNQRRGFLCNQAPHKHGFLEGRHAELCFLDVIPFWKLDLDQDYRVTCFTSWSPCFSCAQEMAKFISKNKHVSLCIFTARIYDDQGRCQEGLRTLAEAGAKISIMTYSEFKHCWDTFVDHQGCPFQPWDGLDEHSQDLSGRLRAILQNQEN
SUMO HTRF inh – inhibitors of human SUMOylation (UBC9); HTRF SUMOylation assay, SAE1/SAE2 + UBC9, in vitro; inhibition, % at 35 µM; actives 0.36% (n = 290,000); AID 2006; in the data active means inhibition above about 50%, passing the limit was not always enough
Target sequence (P63279 whole entry, looked up): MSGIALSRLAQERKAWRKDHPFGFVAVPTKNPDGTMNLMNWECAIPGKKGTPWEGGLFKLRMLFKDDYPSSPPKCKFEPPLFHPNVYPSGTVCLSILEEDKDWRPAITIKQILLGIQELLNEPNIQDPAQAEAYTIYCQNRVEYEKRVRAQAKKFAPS
Numbers without * were called inactive; x = no result given.

SMILES	APOBEC3A inh	HKDC1 inh	PfG6PD inh	PfM18AAP inh	A3G deaminase	SUMO HTRF inh
Cc1cc(N/N=C\c2ccccc2)nc(-c2ccccc2O)n1	-4	12	18	11	-4	19
CCCCC(=O)NNC(=S)NC(=O)c1cccc([N+](=O)[O-])c1	-3	-15	33	27	36	24
COc1ccc(CC(=O)NC(=S)NNC(=O)COc2c(C)cccc2C)cc1	-5	-17	-25	47*	24	-5
Clc1cccc(Cl)c1C1Nc2cccc3cccc(c23)N1	2	15	26	4	-5	56*
O=C(CSc1n[nH]c(-c2cccnc2)n1)Nc1ccccc1	-3	-5	12	-4	-5	3
O=C(CSc1nc2nc(-c3cccs3)cc(C(F)(F)F)c2c(=O)[nH]1)Nc1ccc(F)c(F)c1	-1	6	-13	-16	-4	56*
COCCNC(=O)c1c[nH]c2cc(OC)c(OC)cc2c1=O	-1	4	-5	-10	-1	-20
COc1ccc(NC(=O)C(=O)N/N=C\c2ccc(CNC(=O)C(=O)Nc3ccc(C)c(C)c3)o2)c(OC)c1	5	-4	0	13	1	58*
COC(=O)C1=C(C)N(Cc2ccccc2)C(=NCc2cccc(Cl)c2)N[C@H]1c1ccccc1	37	13	14	x	7	x
COc1cccc(C(=O)NNC2=CC(=O)CC(C)(C)C2)c1	8	-4	6	31*	0	21
CC(=O)C1N=NCC1c1ccccc1 (stereo not given)	x	0	4	x	x	x
COC1=C(C)C(=O)C2=C(C1=O)C1C3CC4=C(C(=O)C(OC)=C(C)C4=O)C(CNC(=O)C(C)=O)N3C(C#N)C(C2)N1C (stereo not given)	x	60*	120*	x	x	x
O=C(OCc1nc2ccsc2c(=O)[nH]1)c1ccc(Cl)nc1	-2	-5	11	x	-6	x
COC(=O)c1cccc(NC(=O)COC(=O)CSc2nc(C)cc(C)n2)c1	-2	-9	8	-5	-8	21
CCOC(=O)CCc1c(C)nc2cc(-c3ccccc3OC)[nH]n2c1=O	-3	13	-30	1	-8	20
O=c1cc(-c2ccccc2)nc2c(-c3ccccc3)c(C(F)(F)F)[nH]n12	-2	12	-15	1	-7	51*
O=S(=O)(Nc1ccc(O)c2ccccc12)c1ccc(Br)cc1	0	x	x	15	1	86*
CC1CCN(CC(=O)N2CCCc3c2c(=O)oc2ccc(OCc4ccccc4)cc32)CC1	0	-1	9	4	-3	-3
Cc1cccc(NC2=C/C(=N/S(=O)(=O)c3cccs3)c3ccccc3C2=O)c1	x	53*	62*	-2	x	24
ClC(/C=N/n1cnnc1)=C/c1ccccc1	-2	-1	-2	32*	-8	15
O=C(NCC(=O)N1CCCC(C(F)(F)F)C1)c1ccccc1Br (stereo not given)	-2	-8	-24	x	8	x
Nc1cc(-c2nc3ncccc3o2)ccc1Cl	5	-1	10	0	2	42
CC(C)CS(=O)(=O)C1=NN2C(=N)/C(=C\c3ccc(OC(=O)c4ccco4)cc3)C(=O)N=C2S1	-2	15	-35	11	-1	13
CC1=C(C)/C(=N\OS(=O)(=O)c2ccccc2)C=CC1=O	-1	19	112*	-1	-3	13
COc1ccc(CNC(=O)[C@@H]2CC=C[C@@H]3CCN(Cc4ccc(Cl)c(Cl)c4)C(=O)[C@@H]32)cc1	2	-1	2	x	2	x
SMILES	APOBEC3A inh	HKDC1 inh	PfG6PD inh	PfM18AAP inh	A3G deaminase	SUMO HTRF inh
Cc1cccc(/C=N/NC(=O)c2c(-c3ccccc3)noc2C)c1O	-5	-25	17	29*	-6	-14
CCN(CC)c1ccc(-n2c(C)c(C(C)=O)c(C(C)=O)c2C)cc1	-1	-2	11	28*	-3	-4
Cc1ccc(NC(=O)/C(C#N)=C/c2cn(CC(=O)NCc3ccco3)c3ccccc23)cc1C	3	-2	10	3	-1	62*
Fc1ccc(-c2nc3n(n2)Cc2ccccc2-3)cc1	2	6	45	4	1	12
Nc1ccc2nc3c(=O)n(C4CCCCC4)c(=O)[nH]c3nc2c1	-43	20	45	15	-28	61*
Cc1cccc(N2C(=O)CC(SC(=Nc3ccccc3)Nc3ccccc3)C2=O)c1 (stereo not given)	8	1	23	-1	4	-19
Cc1ccc(-n2c(SCC(=O)N/N=C/c3ccccc3C(=O)O)nnc2-c2ccccc2)cc1	-1	-3	-17	2	-3	24
CCC(C)(C)n1nnnc1C(c1ccc2ncccc2c1)N1CCN(c2nc3ccccc3s2)CC1 (stereo not given)	-2	2	29	4	-1	-3
CCCCn1c(N)c(N(CCOC)C(=O)CCNC(=O)c2ccc(Br)cc2)c(=O)[nH]c1=O	10	-5	14	x	-6	x
COc1cc(CNS(=O)(=O)CCl)cc(OC)c1OC	2	6	9	x	-5	x
CCn1c(-c2ccc(OC)c(OC)c2)n[nH]c1=S	-5	1	15	2	32	35
Cc1ccccc1-c1cc2c(nn1)-c1ccccc1C2=O	-9	9	-5	-19	-7	88*
CCOC(=O)c1cccc(NC(=O)c2cc(C)nn2-c2ccccc2)c1	13	0	-24	5	-9	6
Cc1cccc(CN2C(=O)c3ccccc3Sc3ccc(C(=O)O)cc32)c1	5	0	-17	3	1	1
O=[N+]([O-])c1cc(S(=O)(=O)Nc2ccccc2)ccc1N1CCN(c2ccc(O)cc2)CC1	2	15	37	30*	4	0
O=c1c(-c2ccccc2)coc2c(CN3CCCC3)c(O)ccc12	0	-8	9	-2	-4	50*
